mIAP activ = mouse IAP activation. muIAP, CDP-Star luminescence, 30 min; stronger effect = higher value; 1 = vehicle-only enzyme signal, 0 = enzyme-free wells. activation factor at 10 µM. 330,000 tested, 0.24% active. AID 2805;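 active means activation factor of at least 2 at 20 µM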
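Assay system: mouse IAP enzyme; Reagent: CDP-Star chemiluminescent phosphatase substrate; Compound: DMSO-dissolved test compounds; Incubation: 30 min, room temperature; Technique: luminescence from enzymatic CDP-Star hydrolysis; Controls: DMSO-only wells and no-enzyme negative control.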
bIAP activator = intestinal alkaline phosphatase (bovine) activation; 200,000 tested, 0.17% active; purified bovine IAP, CDP-star luminescence, 30 min; stronger effect = higher value; fold of DMSO-control signal, blank-subtracted; activation factor at 20 µM; AID 1016;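 active means activation factor of 2 or more at 20 µM, a signal rise over negative controls twice the positive control's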
hIAP activ = increases human intestinal alkaline phosphatase activity; P09923; purified human IAP, CDP-Star luminescence, 30 min; stronger effect = higher value; 1 = vehicle-only enzyme, 0 = enzyme-free background; activation factor at 10 µM; 330,000 tested, 0.16% active; AID 2524;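 active means activation factor of the enzyme at least 2-fold when tested at 20 µM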
Target sequence (P09923 whole entry, looked up): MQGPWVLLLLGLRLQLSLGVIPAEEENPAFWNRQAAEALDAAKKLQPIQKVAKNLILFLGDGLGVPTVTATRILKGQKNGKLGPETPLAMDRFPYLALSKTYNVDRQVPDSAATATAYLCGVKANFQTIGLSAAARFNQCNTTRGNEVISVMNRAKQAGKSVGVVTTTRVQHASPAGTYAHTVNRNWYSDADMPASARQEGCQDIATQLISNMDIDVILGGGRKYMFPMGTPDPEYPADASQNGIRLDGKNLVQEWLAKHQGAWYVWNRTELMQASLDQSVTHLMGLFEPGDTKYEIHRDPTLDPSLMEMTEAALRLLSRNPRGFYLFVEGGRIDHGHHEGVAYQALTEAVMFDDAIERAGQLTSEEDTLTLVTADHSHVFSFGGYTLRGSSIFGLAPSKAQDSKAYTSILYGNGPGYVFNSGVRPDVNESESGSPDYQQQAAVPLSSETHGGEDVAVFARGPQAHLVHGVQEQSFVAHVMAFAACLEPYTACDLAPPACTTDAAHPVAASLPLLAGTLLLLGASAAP
hIAP block = blocks human intestinal alkaline phosphatase | P09923 | purified IAP, CDP-Star luminescence, 30 min | inhibition, % at 10 µM | 330,000 tested, 0.12% active | AID 2544;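 active means inhibition reaching a set limit with compound at 10 µM in the primary screen, cut at about 35% in these data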;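 further: plate controls were DMSO wells with enzyme for no effect and no-enzyme buffer wells for full effect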
mIAP inh = blocks mouse intestinal alkaline phosphatase | inhibition, % at 10 µM | AID 2806 | 330,000 tested, 0.2% active | purified mouse IAP, CDP-Star luminescence, 30 min;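 active means inhibition of at least 40% at 10 µM in the primary screen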;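 further: plate controls were DMSO with enzyme for no effect and no enzyme wells for full effect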
bIAP inh = intestinal alkaline phosphatase (bovine) inhibition | inhibition, % at 20 µM | purified bovine IAP, CDP-star luminescence, 30 min | 190,000 tested, under 10 active;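 active means over 50% inhibition of intestinal alkaline phosphatase at 20 µM in the single-dose screen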
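System: purified bovine intestinal alkaline phosphatase (IAP) enzyme; Input: IAP diluted 1/65,000,000 in the well; Measured by: CDP-star luminescence signal; Compound dosing: 20 µM single dose; Incubation: 30 min reaction at room temperature.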
hIAP act confirm = human IAP activation confirmation. purified IAP, CDP-Star luminescence, 30 min; stronger effect = lower value. activation (%Activity, negative = activation), % at 8.3 µM. shares compounds with hIAP activ. 880 tested, 10% active;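 active means at least twofold enzyme activation in any of six single-dose repeats, which the averaged readout prints as negative percent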
Numbers without * were called inactive; / = no result given. Sampled rows, rich in hits. Any-hit rate of the full collection: about 0.79%.

SMILES	mIAP activ	bIAP activator	hIAP activ	hIAP block	mIAP inh	bIAP inh	hIAP act confirm
COc1ccc(N(C(=O)C2CSC(=O)C2)C(C(=O)NC(C)(C)C)c2ccncc2)cc1 (stereo unspecified)	1	0.9	1.1	-15	-2	13	/
O=C(COC(=O)c1ccccc1NCCO)Nc1cccc(S(=O)(=O)NC2=NCCCCC2)c1	1.1	/	1.1	-6	-8	/	/
CCc1ccc(NC(=O)C(=S)NC2CCCCC2)cc1	0.85	1	1.2	-24	15	2	/
O=C(N/N=C1/CCCc2ccccc21)C(c1ccccc1)c1ccccc1	0.95	0.9	0.93	7	5	10	/
CCCOc1ccc(C(=O)NNC(=S)NC(=O)c2ccccc2[N+](=O)[O-])cc1	0.84	/	2.1*	-114	16	/	-23
COc1cccc(NC(=S)N2CCN(S(=O)(=O)c3ccccc3)CC2)c1	1	/	0.91	9	-2	/	/
Cc1cccc(C)c1NC(=O)COC(=O)CN1C(=O)C2CCCCC2C1=O (stereo unspecified)	0.98	/	0.99	1	2	/	/
Cc1ccc(S(=O)(=O)N(CC(=O)Nc2ccc(C)cc2C)C(=O)N2CCN(C)CC2)cc1	0.96	/	0.64	36*	4	/	-55*
CCCN1C=CC(=CC=C(C#N)C#N)C=C1	0.7	/	0.89	11	30	/	/
O=C(Cn1c(COc2ccccc2)nc2ccccc21)Nc1cccc(Cl)c1	1.1	1.2	0.99	1	-6	-19	/
O=C(COc1ccc(Cl)cc1)Nc1ncc([N+](=O)[O-])s1	/	1.1	/	/	/	-11	/
CCOC(=O)c1sc(NC(=O)/C=C/c2ccccc2)nc1C	0.89	1.4	2.2*	-120	11	-44	1
COc1ccccc1N(CC(O)Cn1ccnc1C)S(=O)(=O)c1ccccc1 (stereo unspecified)	1	1.1	0.96	4	0	-13	/
Cn1c(N=Nc2ccccc2)nc2ccccc21	0.85	0.5	1	-1	14	/	/
CCOC(=O)C1=C(c2ccc(OC)cc2)OC(N)=C(C#N)C1c1cccnc1 (stereo unspecified)	1	/	3*	-195	-4	/	-1
O=c1[nH]c2ccc(S(=O)(=O)N3CCN(c4ccc(F)cc4)CC3)cc2o1	0.81	/	1	0	19	/	/
CCCOC(=O)c1ccc(Oc2c(-c3ccc(OC)cc3O)n[nH]c2C)cc1	0.98	1.2	1.8	-80	2	-15	/
C/C(CC(=O)NCC(C)C)=N\NC(=O)COc1cc(C)c(Br)cc1Br	0.91	0.9	1.1	-11	9	11	/
COc1cc(/C=C2\SC(=S)N(Nc3ccccc3)C2=O)ccc1O	0.59	1	0.6	40*	41*	-4	8
COc1ncnc2c1ncn2CC1COC(C)(C)O1 (stereo unspecified)	1	/	1.4	-37	-3	/	/
CCCN1C(=O)c2ccc(C(=O)Nc3nccs3)cc2C1=O	1	1	1.2	-22	-3	2	/
CCOC(=O)C1=C(COC(=O)c2ccc(Br)o2)NC(=O)NC1C (stereo unspecified)	1	/	0.76	24	0	/	/
Cc1c(OC(C)C(=O)NCC(O)c2ccccc2)ccc2c3c(c(=O)oc12)CCC3 (stereo unspecified)	0.94	/	1.1	-5	6	/	/
COc1ccccc1CNC(=O)CN(c1ccc(C)cc1)S(=O)(=O)c1c(C)noc1C	0.96	/	0.62	38*	4	/	32
Cc1cccc(CC(Cc2nc3ccccc3[nH]2)c2nc3ccccc3[nH]2)c1 (stereo unspecified)	1.4	4.3*	2.4*	-140	-41	-332	30
SMILES	mIAP activ	bIAP activator	hIAP activ	hIAP block	mIAP inh	bIAP inh	hIAP act confirm
O=C1NCCC/C1=N/Nc1cc(F)ccc1F	0.95	/	1.1	-7	5	/	/
O=C(NCCCN1CCOCC1)c1ccc2c(c1)N(Cc1ccccc1F)C(=O)c1ccccc1S2=O (stereo unspecified)	1.1	/	1.1	-6	-6	/	/
O=c1[nH]c(COc2ccc(Br)cc2Cl)nc2ccccc12	0.93	/	0.98	2	7	/	/
O=C(CC1CCCCC1)N=C1SC2CS(=O)(=O)CC2N1c1ccccc1 (stereo unspecified)	0.89	/	1	-4	11	/	/
Cc1cc(C(=O)NNC(=O)COc2ccccc2Cl)n[nH]1	0.88	/	3.1*	-214	12	/	8
Cc1ccc2nc(CCCc3nc4ccc(C)cc4[nH]3)[nH]c2c1	1.2	/	2.7*	-171	-24	/	-60
COCC(=O)N1CCC(Oc2ccc(C(=O)NCc3cc(C)no3)cc2)CC1	1.1	/	0.64	36*	-6	/	-4
Cc1nnc(N2CCc3ccccc3C2)[nH]c1=O	0.95	0.9	0.64	36*	5	6	-43
Nc1nnc(Cc2cccc(Br)c2)s1	1	/	2.1*	-106	-3	/	-41
O=C(NNC(=O)c1nc2ccccc2[nH]1)OCc1ccccc1	0.88	/	2.6*	-161	12	/	-25
O=C(Nc1ccc(F)cc1)c1ccc2snnc2c1	0.97	/	0.65	35*	3	/	-57
CCCCNc1c(N)n(CCCC)c(=O)[nH]c1=O	1.1	1	1.1	-6	-7	1	/
CC(=O)N1CCOc2ccc(S(=O)(=O)N3CCCC(C)C3)cc21 (stereo unspecified)	1.1	/	0.57	43*	-8	/	54
CSc1cccc(NC(=O)C2CCCN(S(=O)(=O)c3ccc(F)cc3)C2)c1 (stereo unspecified)	1.4	0.9	1.1	-15	-35	12	/
COc1cc(/C=C2\SC(=S)N(N(C)c3ccccc3)C2=O)ccc1O	0.69	/	0.59	41*	30	/	60
COc1ccc(NC(=O)CCN2CCN(S(=O)(=O)c3ccc(Br)cc3)CC2)cc1	0.96	/	1.1	-15	4	/	/
Cc1ccc(SC(C)C(=O)N2CCC(C(N)=O)CC2)cc1 (stereo unspecified)	1	0.9	0.97	3	-4	6	/
Cc1ccc(SC(C)C(=O)Nc2ncn[nH]2)cc1 (stereo unspecified)	1.2	1.5	2.4*	-139	-16	-52	11
COc1ccc(CN(CCNC(=O)CCCCC(=O)NCCN(Cc2ccc(OC)cc2)C(C)C)C(C)C)cc1	1.2	/	0.59	41*	-16	/	18
NC(=O)c1nc(-c2cccs2)nc2c1[nH]c(=O)n2-c1ccc(F)cc1	1.2	1.2	2.3*	-133	-24	-24	-23
O=C(Nc1nc2ccccc2s1)c1cnccn1	0.97	1	1.2	-24	3	-4	/
CCCC(CCC)C(=O)NCCN1CCOCC1	0.99	1	0.61	39*	1	3	-35
CCCCCCc1c(C)nc(-n2[nH]c(C)c(CCO)c2=O)[nH]c1=O	0.84	1.2	2.3*	-128	16	-19	-56
Cn1cnnc1SCC(=O)N1CCN(C(=O)c2ccco2)CC1	1	0.8	0.91	9	-3	20	/
O=C(Cn1ncn2c(cc3sccc32)c1=O)NC1CCCC1	0.91	/	0.92	8	9	/	/

Screens: PubChem, Sanford-Burnham Center for Chemical Genomics
